In ChEMBL document CHEMBL3085765, “The synthesis, antiviral, cytostatic and cytotoxic evaluation of a new series of acyclonucleotide analogues with a 1,2,3-triazole linker” (Eur J Med Chem, 2013):

Tests used:
Assay type in all cases: functional, cell-based
CCRF-CEM = test: Cytostatic activity against human CEM cells after 3 days by coulter ZI particle counting analysis; conditions: 72 h
Method in brief: (§1)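 Cells seeded in 96-well plates and grown with or without serial dilutions of compound, 2 days for L1210 and 3 days for CEM and HeLa. IC50 taken as concentration inhibiting cell proliferation by 50%.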

L1210 = test: Cytostatic activity against mouse L1210 cells after 2 days by coulter ZI particle counting analysis; conditions: L1210, 48 h; method in brief: as §1
HeLa = test: Cytostatic activity against human HeLa cells after 3 days by coulter ZI particle counting analysis; conditions: 72 h; method in brief: as §1

| IC50 (CCRF-CEM) | IC50 (L1210) | IC50 (HeLa) | Structure (SMILES) |
| --- | --- | --- | --- |
| > 200 µM | > 200 µM | > 200 µM | Cc1cn(Cc2cn(CCCCP(=O)(O)O)nn2)c(=O)[nH]c1=O |
| > 200 µM | > 200 µM | > 200 µM | Nc1ncnc2c1ncn2Cc1cn(CCCCP(=O)(O)O)nn1 |
| > 200 µM | > 200 µM | > 200 µM | CCOP(=O)(OCC)C(O)CCn1cc(Cn2ccc(=O)[nH]c2=O)nn1 (centres undefined) |
| 70 µM | > 200 µM | > 200 µM | CCOP(=O)(OCC)C(O)CCn1cc(Cn2c(=O)n(C(=O)c3ccccc3)c(=O)c3ccccc32)nn1 (centres undefined) |
| > 200 µM | > 200 µM | > 200 µM | CCOP(=O)(OCC)C(O)CCn1cc(Cn2c(Cl)nc3c2c(=O)n(C)c(=O)n3C)nn1 (centres undefined) |
| > 200 µM | > 200 µM | > 200 µM | CCOP(=O)(OCC)C(O)CCn1cc(Cn2c(=O)c3c(ncn3C)n(C)c2=O)nn1 (centres undefined) |
| > 200 µM | > 200 µM | > 200 µM | O=C(c1ccccc1)n1c(=O)c2ccccc2n(Cc2cn(CCCP(=O)(O)O)nn2)c1=O |
| > 200 µM | > 200 µM | > 200 µM | Cc1cc2ncn(Cc3cn(CCCP(=O)(O)O)nn3)c2cc1C |
| > 200 µM | > 200 µM | > 200 µM | CCOP(=O)(CCCCn1cc(Cn2ccccc2=O)nn1)OCC |
| 72 µM | > 200 µM | > 200 µM | CCOP(=O)(CC(O)Cn1cc(Cn2c(=O)n(C(=O)c3ccccc3)c(=O)c3ccccc32)nn1)OCC (centres undefined) |
| > 200 µM | > 200 µM | > 200 µM | CCOP(=O)(CC(O)Cn1cc(Cn2ncc(=O)[nH]c2=O)nn1)OCC (centres undefined) |
| > 200 µM | > 200 µM | > 200 µM | CCOP(=O)(CC(O)Cn1cc(Cn2c(=O)c3c(ncn3C)n(C)c2=O)nn1)OCC (centres undefined) |
| > 200 µM | > 200 µM | > 200 µM | CCOP(=O)(CC(O)Cn1cc(Cn2cnc3c2c(=O)n(C)c(=O)n3C)nn1)OCC (centres undefined) |
| 78 µM | > 200 µM | ≥ 150 µM | CCOP(=O)(CC(O)Cn1cc(Cn2cnc3cc(C)c(C)cc32)nn1)OCC (centres undefined) |
| > 200 µM | > 200 µM | > 200 µM | CCOP(=O)(CC(O)Cn1cc(Cn2ccccc2=O)nn1)OCC (centres undefined) |
| > 200 µM | > 200 µM | > 200 µM | CCOP(=O)(OCC)C(O)CCn1cc(Cn2cc(C)c(=O)[nH]c2=O)nn1 (centres undefined) |
| 97 µM | > 200 µM | 42 µM | CCOP(=O)(Cn1cc(Cn2cnc3cc(C)c(C)cc32)nn1)OCC |
| > 200 µM | > 200 µM | > 200 µM | CCOP(=O)(CCn1cc(Cn2ncc(=O)[nH]c2=O)nn1)OCC |
| 23.4 µM | ≥ 200 µM | > 200 µM | CCOP(=O)(CCn1cc(Cn2cnc3cc(C)c(C)cc32)nn1)OCC |
| > 200 µM | > 200 µM | > 200 µM | CCOP(=O)(CCn1cc(Cn2ccccc2=O)nn1)OCC |
| > 200 µM | > 200 µM | > 200 µM | CCOP(=O)(CCCn1cc(Cn2ncc(=O)[nH]c2=O)nn1)OCC |
| > 200 µM | > 200 µM | > 200 µM | CCOP(=O)(CCCn1cc(Cn2cnc3c2c(=O)n(C)c(=O)n3C)nn1)OCC |
| > 200 µM | > 200 µM | > 200 µM | CCOP(=O)(CCCCn1cc(Cn2cnc3c(N)ncnc32)nn1)OCC |
| > 200 µM | > 200 µM | > 200 µM | CCOP(=O)(CCCCn1cc(Cn2ncc(=O)[nH]c2=O)nn1)OCC |
| > 200 µM | > 200 µM | > 200 µM | CCOP(=O)(CCCCn1cc(Cn2c(=O)c3c(ncn3C)n(C)c2=O)nn1)OCC |
| > 200 µM | > 200 µM | > 200 µM | CCOP(=O)(CCCCn1cc(Cn2cnc3c2c(=O)n(C)c(=O)n3C)nn1)OCC |
| ≥ 72 µM | > 200 µM | ≥ 89 µM | CCOP(=O)(Cn1cc(Cn2c(=O)n(C(=O)c3ccccc3)c(=O)c3ccccc32)nn1)OCC |
| > 200 µM | > 200 µM | > 200 µM | CCOP(=O)(Cn1cc(Cn2cnc3c2c(=O)n(C)c(=O)n3C)nn1)OCC |

The remaining lines, values behind:

| Structure (SMILES) | IC50 (CCRF-CEM) | IC50 (L1210) | IC50 (HeLa) |
| --- | --- | --- | --- |
| CCOP(=O)(CCCCn1cc(Cn2cnc3cc(C)c(C)cc32)nn1)OCC | 24.7 µM | > 200 µM | 172 µM |
| O=c1ccn(Cc2cn(CCCCP(=O)(O)O)nn2)c(=O)[nH]1 | > 200 µM | > 200 µM | > 200 µM |
| Cn1c(=O)c2c(ncn2Cc2cn(CC(O)P(=O)(O)O)nn2)n(C)c1=O (centres undefined) | > 200 µM | > 200 µM | > 200 µM |
| CCOP(=O)(OCC)C(O)CCn1cc(Cn2ccc(NC(C)=O)nc2=O)nn1 (centres undefined) | > 200 µM | > 200 µM | > 200 µM |
| CCOP(=O)(OCC)C(O)CCn1cc(Cn2ncc(=O)[nH]c2=O)nn1 (centres undefined) | > 200 µM | > 200 µM | > 200 µM |
| CCOP(=O)(OCC)C(O)CCn1cc(Cn2cnc3c2c(=O)n(C)c(=O)n3C)nn1 (centres undefined) | > 200 µM | > 200 µM | > 200 µM |
| CCOP(=O)(OCC)C(O)CCn1cc(Cn2cnc3cc(C)c(C)cc32)nn1 (centres undefined) | 163 µM | > 200 µM | > 200 µM |
| CCOP(=O)(OCC)C(O)CCn1cc(Cn2cc(C(C)=O)c3ccccc32)nn1 (centres undefined) | 100 µM | 124 µM | > 200 µM |
| CCOP(=O)(OCC)C(O)CCn1cc(Cn2ccccc2=O)nn1 (centres undefined) | > 200 µM | > 200 µM | > 200 µM |
| Cn1c(=O)c2c(nc(Cl)n2Cc2cn(CCCP(=O)(O)O)nn2)n(C)c1=O | > 200 µM | > 200 µM | > 200 µM |
| O=C(c1ccccc1)n1c(=O)ccn(Cc2cn(CCCP(=O)(O)O)nn2)c1=O | > 200 µM | > 200 µM | > 200 µM |
| CCOP(=O)(OCC)C(O)Cn1cc(Cn2c(=O)n(C(=O)c3ccccc3)c(=O)c3ccccc32)nn1 (centres undefined) | ≥ 77 µM | > 200 µM | > 200 µM |
| CCOP(=O)(OCC)C(O)Cn1cc(Cn2ncc(=O)[nH]c2=O)nn1 (centres undefined) | > 200 µM | > 200 µM | > 200 µM |
| CCOP(=O)(OCC)C(O)Cn1cc(Cn2c(Cl)nc3c2c(=O)n(C)c(=O)n3C)nn1 (centres undefined) | > 200 µM | > 200 µM | > 200 µM |
| CCOP(=O)(OCC)C(O)Cn1cc(Cn2c(=O)c3c(ncn3C)n(C)c2=O)nn1 (centres undefined) | > 200 µM | > 200 µM | > 200 µM |
| CCOP(=O)(OCC)C(O)Cn1cc(Cn2cnc3c2c(=O)n(C)c(=O)n3C)nn1 (centres undefined) | > 200 µM | > 200 µM | > 200 µM |
| CCOP(=O)(OCC)C(O)Cn1cc(Cn2cnc3cc(C)c(C)cc32)nn1 (centres undefined) | > 200 µM | > 200 µM | > 200 µM |
| CCOP(=O)(OCC)C(O)Cn1cc(Cn2cc(C(C)=O)c3ccccc32)nn1 (centres undefined) | 21 µM | > 200 µM | > 200 µM |
| CCOP(=O)(OCC)C(O)Cn1cc(Cn2ccccc2=O)nn1 (centres undefined) | > 200 µM | > 200 µM | > 200 µM |
| CCOP(=O)(CC(O)Cn1cc(Cn2c(Cl)nc3c2c(=O)n(C)c(=O)n3C)nn1)OCC (centres undefined) | > 200 µM | > 200 µM | > 200 µM |

| Structure (SMILES) | IC50 (CCRF-CEM) | IC50 (L1210) | IC50 (HeLa) |
| --- | --- | --- | --- |
| CCOP(=O)(CC(O)Cn1cc(Cn2cc(C(C)=O)c3ccccc32)nn1)OCC (centres undefined) | 43 µM | > 200 µM | 97 µM |
| CCOP(=O)(Cn1cc(Cn2cc(C(C)=O)c3ccccc32)nn1)OCC | 2.78 µM | 72 µM | 11 µM |
| CCOP(=O)(Cn1cc(Cn2ccccc2=O)nn1)OCC | > 200 µM | > 200 µM | > 200 µM |
| CCOP(=O)(CCn1cc(Cn2c(Cl)nc3c2c(=O)n(C)c(=O)n3C)nn1)OCC | > 200 µM | > 200 µM | 200 µM |
| CCOP(=O)(CCn1cc(Cn2c(=O)c3c(ncn3C)n(C)c2=O)nn1)OCC | > 200 µM | > 200 µM | 159 µM |
| CCOP(=O)(CCn1cc(Cn2cnc3c2c(=O)n(C)c(=O)n3C)nn1)OCC | > 200 µM | > 200 µM | > 200 µM |
| CCOP(=O)(CCn1cc(Cn2cc(C(C)=O)c3ccccc32)nn1)OCC | 11.4 µM | 197 µM | 18 µM |
| CCOP(=O)(CCCn1cc(Cn2c(Cl)nc3c2c(=O)n(C)c(=O)n3C)nn1)OCC | > 200 µM | > 200 µM | > 200 µM |
| CCOP(=O)(CCCn1cc(Cn2c(=O)c3c(ncn3C)n(C)c2=O)nn1)OCC | > 200 µM | > 200 µM | > 200 µM |
| CCOP(=O)(CCCn1cc(Cn2cnc3cc(C)c(C)cc32)nn1)OCC | 14 µM | 189 µM | 101 µM |
| CCOP(=O)(CCCn1cc(Cn2cc(C(C)=O)c3ccccc32)nn1)OCC | 4.54 µM | 164 µM | 19 µM |
| CCOP(=O)(CCCn1cc(Cn2ccccc2=O)nn1)OCC | > 200 µM | > 200 µM | > 200 µM |
| CCOP(=O)(CCCCn1cc(Cn2cc(C)c(=O)[nH]c2=O)nn1)OCC | > 200 µM | > 200 µM | > 200 µM |
| CCOP(=O)(CCCCn1cc(Cn2ccc(=O)[nH]c2=O)nn1)OCC | > 200 µM | > 200 µM | > 200 µM |
| CCOP(=O)(CCCCn1cc(Cn2ccc(NC(C)=O)nc2=O)nn1)OCC | > 200 µM | > 200 µM | > 200 µM |
| CCOP(=O)(CCCCn1cc(Cn2c(Cl)nc3c2c(=O)n(C)c(=O)n3C)nn1)OCC | > 200 µM | > 200 µM | > 200 µM |
| CCOP(=O)(CCCCn1cc(Cn2cc(C(C)=O)c3ccccc32)nn1)OCC | 12 µM | 200 µM | > 200 µM |
| CCOP(=O)(Cn1cc(Cn2ncc(=O)[nH]c2=O)nn1)OCC | > 200 µM | > 200 µM | > 200 µM |
| CCOP(=O)(Cn1cc(Cn2c(Cl)nc3c2c(=O)n(C)c(=O)n3C)nn1)OCC | > 200 µM | > 200 µM | > 200 µM |
| CCOP(=O)(Cn1cc(Cn2c(=O)c3c(ncn3C)n(C)c2=O)nn1)OCC | > 200 µM | > 200 µM | ≥ 149 µM |
